Bioassay records from PubChem.
In the library only some 2.4% were active in any assay of this set; here they are far more common.
TDP2 inh: TDP2 (human) inhibition, absorbance primary screen. recombinant TDP2, T5PNP hydrolysis, p-nitrophenol absorbance 415 nm. O95551. inhibition, % at 12.8 µM. actives 0.34% (n = 370,000);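 active means inhibition above the mean of all tested compounds plus 3 SD, set per campaign, cut at about 25% in these data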
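Read-out basis: percent inhibition. System: recombinant human TDP2. Buffer or medium: Mg2+-containing Tris-HCl buffer, pH 7.5. Repeats: single replicate. Timing: reaction 2 h, 37 °C. Benchmarks: high control without enzyme, low control DMSO plus TDP2. Probe or stimulus: 5 mM T5PNP. Doses: 12.8 µM only. Measured by: epi absorbance of p-nitrophenol freed from T5PNP by hydrolysis.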
SIAE primary: human SIAE inhibition, primary screen; Q9HAT2; SIAE FP-Rh probe binding, fluorescence polarization; inhibition, % at 9.66 µM; actives 0.69% (n = 370,000); AID 1053197;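 active means inhibition above a cutoff: mean of compounds within the control limits plus 3 SD of those, cut at about 17% in these data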
PAD4 FP inh: PAD4 (human) enzyme inhibition; actives 0.41% (n = 330,000); inhibition, % at 6.36 µM; recombinant PAD4, RCA probe fluorescence polarization;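 active means percent inhibition above a cutoff equal to the mean of all tested compounds plus 3 SD, cut at about 15% in these data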
GSTO1 inh: GSTO1 inhibition, counter-screen for RBBP9 inhibitors. recombinant GSTO1, activity-based probe fluorescence polarization. actives 1.1% (n = 300,000). AID 1974. inhibition, % at 5.96 µM;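 active means inhibition above the campaign mean inhibition plus 3 SD, cut at about 35% in these data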
TCR-CD3 inh: human TCR-CD3 binding inhibition; TAMRA-labeled TCR probe fluorescence, biochemical; inhibition, % at 9.4 µM; actives 0.37% (n = 360,000); AID 651800; in the data active means inhibition above about 19%;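 further: recombinant mutant TCR 2C K166C tagged with TAMRA read by polarization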
Apaf-1 inh: human Apaf-1 inhibition; O14727; reconstituted apoptosome caspase-3 activity, DEVD-Rh110 fluorescence; AID 489030; actives 0.71% (n = 330,000); inhibition, % at 20 µM; active means inhibition of at least 40% at 20 µM
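Assay system: Apoptosome proteins | Medium: pH 7.5 Hepes buffer with CHAPS, BSA, DTT | Also added: Cytochrome c and DEVD-Rh110 substrate | Times: 30 min plus 50 min, RT | Detection: Rhodamine 110 fluorescence at Ex 480/Em 540 nm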
TDP2 confirm: human TDP2 inhibition, confirmation; shares compounds with TDP2 inh; recombinant human TDP2, absorbance read-out; inhibition, % at 12.8 µM; actives 22% (n = 1,100); AID 743263; in the data active means inhibition above about 25%
SIAE confirm: human SIAE inhibition, confirmation; shares compounds with SIAE primary; inhibition, % at 9.66 µM; actives 13% (n = 2,300); SIAE FP-Rh activity-based probe, fluorescence polarization; AID 1117263;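 active means mean inhibition of the replicates above the hit cutoff set in the primary screen, cut at about 17% in these data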;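 further: inhibitors lower polarization as more probe stays unbound to SIAE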
Each line names hits and unclear results; the compound was inactive in the other large screens (follow-up assays come after a bar, where shown).

CC(C)(C)NC(=S)N1CCn2cccc2C1c1cccnc1 (stereo unspecified)	SIAE primary 21 | SIAE confirm inactive
CC(CO)(CO)N=Cc1c(O)n(-c2cccc3ccccc23)c(=O)[nH]c1=O	none
COc1ccc2[nH]cc(CCNCc3cccnc3)c2c1	none
CC[C@@]1(O)C(=O)OCc2c1cc1n(c2=O)Cc2cc3c(NC(=O)CN)cccc3nc2-1	none
CCOC(=O)[C@@]1(C#N)[C@@H]2C=CC(C(N)=O)=CN2[C@@H](C(N)=O)[C@@H]1c1cccc(Cl)c1	SIAE primary 21 | SIAE confirm inactive
CCN[C@@H](C)Cc1cccc(C(F)(F)F)c1	SIAE primary 19 (no result: GSTO1 inh) | SIAE confirm inactive
CCC(=Nc1ccccc1N)c1c(O)[nH]c(=O)[nH]c1=O	TDP2 inh 25 | TDP2 confirm inactive
CC(=O)[C@@]1(O)CCC2C3CC=C4C[C@@H](O)CC[C@]4(C)C3CC[C@@]21C (stereo partly specified)	none (no result: GSTO1 inh)
CCC(=NCCc1ccccc1)c1c(O)[nH]c(=O)[nH]c1=O	none
Nc1ccc(S(=O)(=O)N2CC3CC(C2)c2cccc(=O)n2C3)cc1 (stereo unspecified)	SIAE primary 17 | SIAE confirm inactive
CC(Cc1ccccc1)NC(=O)/C=C/c1ccc(Cl)cc1 (stereo unspecified)	none
CCCC(C)C1(CC)C(=O)NC(=Nc2ccccc2)NC1=O (stereo unspecified)	none
COc1ccc2c(c1)c(C(=O)CN1CCC3(CC1)OCCO3)c(C)n2Cc1ccccc1	SIAE primary 68 | SIAE confirm inactive
CCN1CCN(CC(=O)c2c(C)n(Cc3ccccc3)c3ccc(OC)cc23)CC1	none
COc1ccc(OC)c(NC2=NCCS2)c1	none
NP(=O)(OCCCCc1ccccc1)Oc1ccccc1Cl (stereo unspecified)	SIAE primary 43 | SIAE confirm 38
CCOP(=O)(OCC)C(NC(=O)c1ccccc1)C(Cl)(Cl)Cl (stereo unspecified)	none
Cc1ccc2c(c1)c(=O)c1c3n2CCN(CC#N)C3CC1 (stereo unspecified)	none
CCOC(=O)c1c(NC(NC(=O)CF)C(Cl)(Cl)Cl)sc2c1CCCC2 (stereo unspecified)	none
CCN(C)C(C)Cc1cccc(C(F)(F)F)c1 (stereo unspecified)	none (no result: PAD4 FP inh, GSTO1 inh, Apaf-1 inh)
CC1=C[C@@H]2c3cccc4[nH]cc(c34)C[C@H]2N(C)C1	SIAE primary 17 | SIAE confirm inactive
O=C(CN1CCOCC1)c1cccc2ccccc12	TDP2 inh 25 | TDP2 confirm inactive
CCCCN1C(=N)C(CC)(CC)C(=O)NC1=O	SIAE primary 21 | SIAE confirm inactive
CCCOP(=O)(OCCC)C(NC(=O)c1cc(OC)c(OC)c(OC)c1)c1ccccc1 (stereo unspecified)	SIAE primary 17 | SIAE confirm inactive
CCC1(CC)C(=N)N(C)C(=O)NC1=O	none
O=C(N/N=C/c1c(O)n(Cc2ccccc2)c(=O)[nH]c1=O)c1ccccc1O	SIAE primary 28, TCR-CD3 inh 74 | SIAE confirm inactive
CCOCCCn1c(N)c(C(=O)Nc2sc3c(c2C(=O)OC)CCCC3)c2nc3ccccc3nc21	TDP2 inh 70 | TDP2 confirm inactive
CCCc1cc(=O)oc2cc(OCC(=O)N3C[C@H]4C[C@@H](C3)c3cccc(=O)n3C4)ccc12	none
Cc1cc(N=Nc2ccccc2C)ccc1N	SIAE primary 32 | SIAE confirm inactive
O=C(Nc1nccs1)C(Cl)(Cl)Cl	none
NP(=O)(OCC(F)(F)F)Oc1ccc(Cl)cc1 (stereo unspecified)	SIAE primary 20 | SIAE confirm inactive
NP(=O)(Oc1ccccc1Cl)Oc1ccccc1Cl	none
C(#CCN1CCCCC1)COCc1ccccc1	SIAE primary 21 | SIAE confirm inactive
Cn1c(CN2CCN(C(=O)COc3ccccc3)CC2)nc2cc([N+](=O)[O-])ccc21	SIAE primary 151 | SIAE confirm inactive
COc1ccc2[nH]c(C)c(CCNCc3cccnc3)c2c1	SIAE primary 22 (no result: GSTO1 inh) | SIAE confirm inactive
CC(C)CCn1c(=O)c(C(=O)NCc2ccc3c(c2)OCO3)c(O)c2ccccc21	none
